# Measurements as given in ChEMBL document CHEMBL4145471, “New 1,5 and 2,5-disubstituted tetrazoles-dependent activity towards surface barrier of Candida albicans” (Eur J Med Chem, 2018).
# What was measured:
# Candida albicans [1] = experiment: Synergistic antifungal activity against Candida albicans ATCC 90028 at 80 ug/ml after 48 hrs in presence of 10 ug/ml fluconazol by checkerboard assay relative to control; format: functional
# Method in brief: (§1)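 Checkerboard in C. albicans ATCC 90028, inoculum prepared per CLSI M27-A3 in RPMI. Fluconazole serially diluted 80-1.25 µg/mL across the plate against the partner compound at 80-1.25 µg/mL final. Incubated 48 h at 35°C. Metabolic activity read by XTT reduction at 475 nm (660 nm reference), given as % of the untreated growth control.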
# Candida albicans [2] = experiment: Synergistic antifungal activity against Candida albicans ATCC 90028 at 1.25 ug/ml after 48 hrs in presence of 80 ug/ml fluconazol by checkerboard assay relative to control; format: functional
# Method in brief: (§2)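 Checkerboard per M27-A3 against ATCC 90028: fluconazole at 80–1.25 µg/mL horizontally and partner compound at 80–1.25 µg/mL vertically, 100 µL yeast inoculum per well, 35°C for 48 h. After 48 h, metabolic activity was measured by XTT reduction at 475 nm (660 nm reference) relative to untreated growth control. FIC index is the sum of the FICs; <1 was defined as synergism and >1 as antagonism.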
# Candida albicans [3] = experiment: Antifungal activity against Candida albicans ATCC 90028 assessed as inhibition of metabolic activity at 5 ug/ml after 48 hrs in presence of 1.25 ug/ml fluconazol by XTT assay relative to control; format: functional; conditions: values are per cent of control
# Method in brief: (§3)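 Checkerboard against strain ATCC 90028, inoculum per M27-A3: fluconazole 80-1.25 µg/mL on one axis, tetrazole 80-1.25 µg/mL on the other. Plates at 35°C for 48 h, then XTT metabolic reduction read at 475 nm (660 nm reference). Activity is the drop in mean absorbance against untreated growth control. FICs and their summed FIC index are taken at 50% reduction in metabolic activity.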
# Candida albicans [4] = experiment: Antifungal activity against Candida albicans ATCC 90028 assessed as metabolic activity at 40 ug/ml after 48 hrs in presence of 40 ug/ml fluconazol by XTT assay relative to control; conditions: ATCC 90028, 48 h
# Candida albicans [5] = experiment: Antifungal activity against Candida albicans ATCC 90028 assessed as metabolic activity at 1.25 ug/ml after 48 hrs in presence of 1.25 ug/ml fluconazol by XTT assay relative to control; conditions: ATCC 90028, 48 h
# Candida albicans [6] = experiment: Antifungal activity against Candida albicans ATCC 90028 assessed as inhibition of metabolic activity at 1.25 ug/ml after 48 hrs in presence of 20 ug/ml fluconazol by XTT assay relative to control; format: functional; conditions: values are per cent of control; method in brief: as §3
# Candida albicans [7] = experiment: Antifungal activity against Candida albicans ATCC 90028 assessed as metabolic activity at 80 ug/ml after 48 hrs in presence of 2.5 ug/ml fluconazol by XTT assay relative to control
# Candida albicans [8] = experiment: Antifungal activity against Candida albicans ATCC 90028 assessed as metabolic activity at 40 ug/ml after 48 hrs in presence of 2.5 ug/ml fluconazol by XTT assay relative to control
# Candida albicans [9] = experiment: Antifungal activity against Candida albicans ATCC 90028 at 0.25 ug/ml after 48 hrs relative to control; format: functional
# Method in brief: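 Fluconazole (water stock, diluted in RPMI 1640) tested by CLSI M27-A3 broth microdilution against C. albicans ATCC 90028. Inoculum 1.8×10^3 cells/mL in RPMI 1640 buffered with MOPS, pH 7.0. Incubation at 35°C without agitation, read at 18 and 48 h. Growth by OD405 and visually; inhibition % calculated against solvent growth-control wells after subtracting sterility-control wells.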
# Caco-2 = experiment: Cytotoxicity against human Caco2 cells assessed as reduction in cell viability at 0.0313 ug/ml after 18 hrs by XTT assay ralative to control; format: cell-based; conditions: caco-2, 18 h
# Method in brief: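 Caco-2 cells were exposed to compound at 256, 16 or 0.0313 µg/mL for 18 h, then given XTT reagent for 4–6 h. Absorbance was read at 475 nm with a 660 nm reference, and viability and toxicity were expressed as %. CC50 was taken as the concentration giving 50% viability loss. Means ± SD of three independent experiments, samples in duplicate.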
# Candida albicans [10] = experiment: Antifungal activity against Candida albicans ATCC 90028 assessed as metabolic activity at 40 ug/ml after 48 hrs in presence of 80 ug/ml fluconazol by XTT assay relative to control
# Candida albicans [11] = experiment: Antifungal activity against Candida albicans ATCC 90028 assessed as inhibition of metabolic activity at 2.5 ug/ml after 48 hrs in presence of 5 ug/ml fluconazol by XTT assay relative to control; format: functional; conditions: values are per cent of control
# Method in brief: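 C. albicans ATCC 90028 in checkerboard: fluconazole serial dilutions (80-1.25 µg/mL) crossed with tetrazole (80-1.25 µg/mL final), M27-A3 inoculum in RPMI 1640, 35°C for 48 h. Metabolic activity measured by XTT reduction, read at 475 nm (660 nm reference). Activity expressed relative to untreated growth control absorbance.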
# Candida albicans [12] = experiment: Antifungal activity against Candida albicans ATCC 90028 at 4 ug/ml after 48 hrs relative to control; format: functional
# Method in brief: (§4)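 Planktonic broth microdilution per M27-A3 in MOPS-buffered RPMI 1640 (pH 7.0), final inoculum 1.8×10^3 cells/mL, compounds 0.0313–16 µg/mL from 1600 µg/mL stocks in ethanol or DMSO. Incubated at 35°C without agitation; OD405 read at 18 and 48 h. % inhibition was derived from test, sterility (no inoculum) and solvent growth-control wells. Amphotericin B at 0.5 µg/mL served as the 100% control.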
# Candida albicans [13] = experiment: Antifungal activity against Candida albicans ATCC 90028 after 48 hrs in presence of fluconazol by XTT assay; format: functional; conditions: ATCC 90028, 48 h; method in brief: as §3
# Candida albicans [14] = experiment: Synergistic antifungal activity against Candida albicans ATCC 90028 at 10 ug/ml after 48 hrs in presence of 80 ug/ml fluconazol by checkerboard assay relative to control; format: functional; method in brief: as §1
# Candida albicans [15] = experiment: Antifungal activity against Candida albicans ATCC 90028 assessed as metabolic activity at 20 ug/ml after 48 hrs in presence of 10 ug/ml fluconazol by XTT assay relative to control
# Candida albicans [16] = experiment: Antifungal activity against Candida albicans ATCC 90028 assessed as metabolic activity at 40 ug/ml after 48 hrs in presence of 1.25 ug/ml fluconazol by XTT assay relative to control
# Candida albicans [17] = experiment: Synergistic antifungal activity against Candida albicans ATCC 90028 at 10 ug/ml after 48 hrs in presence of 1.25 ug/ml fluconazol by checkerboard assay relative to control; format: functional; method in brief: as §2
# Candida albicans [18] = experiment: Antifungal activity against Candida albicans ATCC 90028 at 8 ug/ml after 18 hrs relative to control; format: functional; method in brief: as §4
SMILES,growth inhibition (GI) (Candida albicans [1]),growth inhibition (GI) (Candida albicans [2]),residual activity (Candida albicans [3]),Metabolic activity at 40 µg/mL (Candida albicans [4]),metabolic activity at 1.25 µg/mL (Candida albicans [5]),residual activity (Candida albicans [6]),Metabolic activity (Candida albicans [7]),Metabolic activity (Candida albicans [8]),Activity (Candida albicans [9]),Activity (Caco-2),Metabolic activity (Candida albicans [10]),residual activity (Candida albicans [11]),Activity (Candida albicans [12]),MIC (Candida albicans [13]),growth inhibition (GI) (Candida albicans [14]),Metabolic activity (Candida albicans [15]),Metabolic activity (Candida albicans [16]),growth inhibition (GI) (Candida albicans [17]),Activity (Candida albicans [18])
Cc1ccc(-c2nnn(CCCN3CCOCC3)n2)cc1,99.8%,99.54%,100%,95.3%,74.3%,100%,78.22%,26.03%,98.68%,18.76%,66.33%,100%,99.45%,20 µg/mL,99.21%,46.94%,40.06%,97.81%,99.97%
ClCCCn1nnnc1-c1ccccc1Cl,99.78%,99.49%,79.99%,100%,86.4%,60.65%,59.43%,75.66%,99.62%,0%,63.62%,100%,99.41%,80 µg/mL,99.43%,68.01%,13.59%,99.86%,99.44%
CCOC(=O)CCn1nnc(-c2ccccc2)n1,99.84%,99.51%,88.02%,100%,87%,62.2%,64.31%,61.61%,98.7%,0%,55.99%,95.38%,99.68%,80 µg/mL,99.49%,59.93%,66.6%,99.72%,99.01%
